# What was measured:
# Nakaseomyces glabratus [1] = experiment: Inhibitory effect on Candida glabrata YEM75 WT Strain; assay type: functional
# Procedure, shortened: (§1)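 For C. glabrata strains, MICs were determined by serial dilution in RPMI medium and read after 48 h. MIC is the lowest concentration giving turbidity ≤20% of the control culture.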
# Nakaseomyces glabratus [2] = experiment: Inhibitory effect on Candida glabrata YEM88 CgCDR1 CgCDR2up Strain; assay type: functional; procedure, shortened: as §1
# Candida albicans [3] = experiment: Inhibitory effect on Candida albicans YEM12 Strain; assay type: functional
# Procedure, shortened: (§2)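 MICs were determined by serial dilution in RPMI medium. MIC is the lowest concentration giving culture turbidity ≤20% of the control culture.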
# Candida albicans [4] = experiment: Inhibitory effect on Candida albicans YEM13 BENup Strain; assay type: functional; procedure, shortened: as §2
# Candida albicans [5] = experiment: Inhibitory effect on Candida albicans YEM15 CDR1CDR2up Strain; assay type: functional; procedure, shortened: as §2
# Candida albicans [6] = experiment: Inhibitory effect on Candida albicans wild type YEM14 Strain; assay type: functional; procedure, shortened: as §2
# Candida albicans [7] = experiment: Inhibitory effect on Candida albicans wild type YEM30 Strain; assay type: functional; procedure, shortened: as §2
# Dihydrofolate reductase [8] = biological target: T1, Dihydrofolate reductase (Rattus norvegicus, UniProt Q920D2); experiment: (§3) Inhibitory activity against cell free dihydrofolate reductase (DHFR) from rat; conditions: read-out: I50
# T1 sequence (Q920D2 whole entry): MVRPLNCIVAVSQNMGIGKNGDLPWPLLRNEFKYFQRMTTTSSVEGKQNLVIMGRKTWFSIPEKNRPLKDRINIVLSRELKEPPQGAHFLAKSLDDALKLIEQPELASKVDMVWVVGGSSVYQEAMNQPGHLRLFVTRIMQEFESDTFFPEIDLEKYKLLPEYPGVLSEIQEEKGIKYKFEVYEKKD
# Procedure, shortened: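 Commercially sourced rat DHFR was preincubated 5 min at 25 °C with 0.1 mM NADPH and varying inhibitor in 0.1 M Tris, pH 7.24. The reaction was started with 0.03 mM dihydrofolate and followed as the fall in absorbance at 340 nm over time. I50 was taken as the inhibitor concentration halving reaction velocity, fitted by nonlinear regression.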
# Dihydrofolate reductase [9] = biological target: T2, Dihydrofolate reductase (Candida albicans, UniProt P22906); experiment: Inhibitory activity against cell free dihydrofolate reductase (DHFR) from Candida albicans; conditions: read-out: I50
# T2 sequence (P22906 whole entry): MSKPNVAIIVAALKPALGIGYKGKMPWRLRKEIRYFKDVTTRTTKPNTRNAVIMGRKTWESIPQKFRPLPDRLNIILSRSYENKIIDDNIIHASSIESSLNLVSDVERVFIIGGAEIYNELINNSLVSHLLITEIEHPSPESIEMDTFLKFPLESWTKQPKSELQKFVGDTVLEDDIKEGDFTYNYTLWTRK
# Nakaseomyces glabratus [10] = experiment: Inhibitory effect on Candida glabrata YEM216 pCDR1pCDR2pBEN YEM75 WT Strain; assay type: functional; procedure, shortened: as §1
# Candida albicans [11] = experiment: Inhibitory effect on Candida albicans YEM27 quad deletion Strain; assay type: functional; procedure, shortened: as §2
# Nakaseomyces glabratus [12] = experiment: IInhibitory effect on Candida glabrata YEM75 WT Strain; assay type: functional; procedure, shortened: as §1
# Dihydrofolate reductase [13] = biological target: T1, Dihydrofolate reductase; experiment: as §3; conditions: read-out: I50; remark: listed apart in the source
Compound,MIC (Nakaseomyces glabratus [1]) [µg/mL],MIC (Nakaseomyces glabratus [2]) [µg/mL],MIC (Candida albicans [3]) [µg/mL],MIC (Candida albicans [4]) [µg/mL],MIC (Candida albicans [5]) [µg/mL],MIC (Candida albicans [6]) [µg/mL],MIC (Candida albicans [7]) [µg/mL],IC50 (Dihydrofolate reductase [8]) [nM],IC50 (Dihydrofolate reductase [9]) [nM],MIC (Nakaseomyces glabratus [10]) [µg/mL],MIC (Candida albicans [11]) [µg/mL],MIC (Nakaseomyces glabratus [12]) [µg/mL],IC50 (Dihydrofolate reductase [13]) [nM]
COc1cc(OC)cc(N2C3CCC2CC(c2cnc(N)nc2N)C3)c1 (configuration not stated),4,32,16,> 64,> 64,64,32,84,26,4,1,,
COc1cc(Cc2cnc(N)nc2N)ccc1OCCNc1ccc(S(=O)(=O)c2ccc(N)cc2)cc1,,> 64,> 64,> 64,> 64,> 64,> 64,,340,> 64,> 64,> 64,7230

# — ChEMBL document CHEMBL1139439, “Folate-synthesizing enzyme system as target for development of inhibitors and inhibitor combinations against Candida albicans-synthesis and biological activity of new 2,4-diaminopyrimidines and 4'-substituted 4-aminodiphenyl sulfones” (J Med Chem, 2004)
